Test [1] is described as follows: S. cerevisiae growth inhibition in permissive medium (OD615), pilot counter-assay for S. cerevisiae lifespan shortening project, permissive growth control (AID 705;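 active means growth inhibition above 25% in both replicates, a cutoff set 3 SD above the mean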). The note with it: OD615, 24 h, at 10 µM, active compounds read high. The method in brief: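 assay system = Saccharomyces cerevisiae strain carrying genetically modified DeaD replicative-lifespan system | technique = absorbance (optical density) at 615 nm | buffer or medium = permissive raffinose/galactose medium | timing = cells pre-grown 4 h, then 24 h compound exposure, 30 °C humidified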

The nature of test [2]: S. cerevisiae growth inhibition in restrictive medium, OD615, pilot screen, restrictive growth control, yeast lifespan reduction project (AID 706;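 active means growth inhibition above a set limit, 3 SD over mean compound inhibition, in both replicates, cut at about 43% in these data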;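 further: modified DeaD lifespan yeast strain shifted to restrictive glucose medium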). To be noted: OD615, 48 h, at 10 µM, active compounds read high. Summed up:
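System: modified S. cerevisiae. Buffer or medium: CSMM-D glucose medium. Incubation: 4 h pre-growth plus 48 h compound exposure, 30 °C. Detection: absorbance (optical density) measured at 615 nm.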

Test [3] can be described thus: doxorubicin toxicity protection in MRP-1 cells – H69AR cells, CellTiter-Glo, duplicate, MRP-1 activator project, pilot screen (AID 807).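 Further: compound pretreatment 18-22 h then 72 h combined with doxorubicin; 0% = doxorubicin alone and 100% = vehicle without doxorubicin.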 To be noted: H69AR viability with doxorubicin, CellTiter-Glo luminescence; at 10 µM; active compounds read high. For orientation: ATP-based viability assays read luminescence as a measure of living cells.
The nature of test [4]: viability of HCT116 without oncogenic beta-catenin – human colon tumor cells, pilot screen (AID 823;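 active means cell viability at or below a set limit in both duplicate runs, the limit being the all-compound median minus 4 SD, cut at about 23% in these data, passing the limit was not always enough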;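 further: 0% = wells killed by 20 µM Hyamine and 100% = untreated DMSO cell wells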). To be noted: HCT116 beta-catenin knockout viability, CellTiter-Glo, 60 h; at 10 µM; active compounds read low.
Test [5] in a line: viability of PTEN-null HCT116 cells – cell-based, HCT116 clonal line, CellTiter-Glo, pilot screen (AID 824;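 active means viability at or below 27.92% in each of two runs, the all-compound median minus 4 SD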;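 further: 0% = 20 µM Hyamine control and 100% = vehicle cell control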). To be noted: HCT116 PTEN-deleted viability, 60 h, at 10 µM, active compounds read low.
Test [6] can be described thus: RAM pathway blockade in budding yeast – dse1pr::URA3 reporter, 5-FOA selection, pilot screen (AID 869;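 active means inhibition over a set limit, the all-compound mean plus 3 SD, in both replicate runs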;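 further: 0% = DMSO wells with no growth and 100% = 10 µM 1-NA-PP1 with full growth; RAM network block rescues cells from 5-FOA so hits raise OD615 growth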). To be noted: S. cerevisiae dse1pr::URA3 5-FOA growth, OD615, 2 d; at 10 µM; active compounds read high; strain carries analog-sensitive mutant Cbk1 kinase.
Test [7] in a line: RAM signaling pathway blockade in yeast – S. cerevisiae, Pdr1DBD-CYC8 efflux-inhibited sensitized strain, primary screen (AID 1298;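 active means RAM network inhibition above 8.4% in each of two replicates, 3 SD over the compound average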;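 further: 0% = DMSO untreated cells without growth and 100% = 10 µM 1-NA-PP1 full growth; higher means more yeast growth rescued from 5-FOA killing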). To be noted: S. cerevisiae cbk1-as DSE1-URA3 strain, 5-FOA growth OD615, 2 d; at 50 µM; active compounds read high.

Molecules are shown by their SMILES. Unmarked numbers belong to inactive results. Inconclusive results are not listed. The source made the active and inactive calls.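 How the source made its calls, unless noted: active means viability increase at or above a cutoff of the median across tested compounds plus 3 SD (cut at about 8.5% in these data, passing the limit was not always enough); inconclusive means some gains above the cutoff, reason not given; inactive means the rest.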

One may read the viability as a read-out of living cells in per cent, often relative to untreated cells. As usually defined, the inhibition is the relative decrease from the control value, in per cent.

On to `COc1ccc(OCC(=O)Nc2cc(-c3nn4c(C)nnc4s3)ccc2C)cc1`, for which the growth inhibition in test [1] was 0.16%; in test [2] it was 0.525%. The viability increase in test [3] is -1.72%. The viability in test [4] was 106%; in test [5], 94%. The inhibition in test [6] is 0.755%. In test [7], the RAM network inhibition is 5.36%.
Regarding `CCOC(=O)c1ccc(NCn2c(=O)oc3ccccc32)cc1`, the growth inhibition was -8.51% in test [1] and -15.7% in test [2]. Also, the viability increase in test [3] is -4.09%. In addition, the viability in test [4] is 88.5%; in test [5], 87.6%. Also, the inhibition in test [6] is -0.385%. In addition, the RAM network inhibition in test [7] is -0.1%.
Consider `Cc1ccc(-c2nnc3ccc(SC(C)C(=O)O)nn23)cc1` (stereo unspecified), for which the growth inhibition was 13.9% in test [1] and 60.9% (active) in test [2]. For the same molecule, in test [3], the viability increase was -1.29%. Besides, the viability is 99.1% in test [4] and 97.8% in test [5]. In addition, the inhibition in test [6] was 2.31%. Moreover, the RAM network inhibition in test [7] is 3.9%.
On to `O=C(CSCc1ccc(Cl)cc1)c1ccco1`, for which the growth inhibition in test [1] was -9.9%; in test [2], 0.15%. Moreover, the viability increase in test [3] was 0.59%. The viability in test [4] is 96.5%; in test [5], 89.8%. Moreover, the inhibition in test [6] was 0.695%. Also, the RAM network inhibition in test [7] is 2.59%.
As to `CCCN1C(=O)c2cc(C(=O)Nc3ccccc3CC)ccc2C1O` (stereo unspecified), the growth inhibition is -6.36% in test [1] and -1.31% in test [2]. In test [3], the viability increase is -0.05%. The values for the viability in test [4] and in test [5] were 101% and 108%, respectively. Besides, the inhibition in test [6] was 0.77%. Further, the RAM network inhibition in test [7] is 3.59%.
Turning to `Cc1ccccc1Nc1ncnc2c1cnn2-c1ccccc1`, the growth inhibition in test [1] is -4.67%; in test [2] it was -4.63%. In test [3], the viability increase is -3.78%. Moreover, the viability in test [4] is 86%; in test [5], 84.3%. Besides, the inhibition in test [6] was -0.23%. Also, the RAM network inhibition in test [7] is -0.01%.
`CCOC(=O)c1ccc(NC(=O)c2nccnc2C(=O)O)cc1`: the results for the growth inhibition in test [1] and in test [2] were -4.96% and -2.24%, respectively. The viability increase in test [3] is -1.42%. For the same molecule, the viability in test [4] is 98.1%; in test [5] it was 96.6%. For the same molecule, the inhibition in test [6] was 1.07%. Further, in test [7], the RAM network inhibition was -0.42%.
For the molecule `CCOC(=O)c1c(C)nc(-c2ccccc2)nc1NC(C)=O`, the figures for the growth inhibition in test [1] and in test [2] were -15.7% and -5.61%, respectively. Further, the viability increase in test [3] is -0.84%. Also, the viability in test [4] is 92%; in test [5] it was 89.5%. Moreover, the inhibition in test [6] is 1.92%. For the same molecule, the RAM network inhibition in test [7] was 7.29%.
Regarding `Cc1noc(C)c1S(=O)(=O)N(CC(=O)NCc1ccc(Cl)cc1)c1ccc2c(c1)OCO2`, the growth inhibition is -13.6% in test [1] and -7.5% in test [2]. In test [3], the viability increase is -3.36%. Besides, the viability in test [4] was 104%; in test [5] it was 97.9%. Besides, the inhibition in test [6] was 2.81%. Further, the RAM network inhibition in test [7] is 1%.
As to `Cn1c(C(=O)NCCc2c[nH]c3ccccc23)cc2sccc21`, the growth inhibition is -2.17% in test [1] and 12.7% in test [2]. Besides, the viability increase in test [3] was -4.58%. The results for the viability in test [4] and in test [5] were 95% and 88%, respectively. Moreover, the inhibition in test [6] is 1.56%. For the same molecule, the RAM network inhibition in test [7] was 2%.
As to `CCCCCSc1nc2c(c(=O)[nH]c(=O)n2C)n1CC`, the values for the growth inhibition in test [1] and in test [2] were -13.1% and 1.94%, respectively. Also, the viability increase in test [3] was -3.9%. Also, the viability in test [4] and in test [5] was 88% throughout. Also, the inhibition in test [6] was 1.18%. The RAM network inhibition in test [7] is -1.69%.
`Cn1c(=O)cc(N2CCCCC2)[nH]c1=O`: the growth inhibition in test [1] is -15.3%; in test [2], -7.48%. In addition, in test [3], the viability increase is -0.1%. For the same molecule, the values for the viability in test [4] and in test [5] were 111% and 97%, respectively. For the same molecule, the inhibition in test [6] is 1.59%. For the same molecule, the RAM network inhibition in test [7] was -0.8%.
Take `CCSc1nnc2c(n1)[nH]c1c(C)cccc12`: the figures for the growth inhibition in test [1] and in test [2] were -6.89% and -1.28%, respectively. Besides, in test [3], the viability increase was -5.1%. Besides, the viability is 47.9% in test [4] and 65.5% in test [5]. Further, the inhibition in test [6] was 4%. In addition, in test [7], the RAM network inhibition is 4.68%.
`O=C(Cn1c2c(c(-c3ccccc3)cc1=O)CCCC2)N1CCCCCC1`: the growth inhibition in test [1] was -10.5%; in test [2] it was -10.3%. Moreover, the viability increase in test [3] is -3.64%. Besides, the viability is 48.8% in test [4] and 49% in test [5]. Besides, in test [6], the inhibition was 1.49%. Further, the RAM network inhibition in test [7] was -0.37%.
Consider `O=C(CSc1ncnc2c1oc1ccccc12)NC1CCCCC1`, for which the growth inhibition in test [1] was -5.42%; in test [2], 3.17%. Moreover, in test [3], the viability increase is -0.15%. The figures for the viability in test [4] and in test [5] were 95% and 85.3%, respectively. In test [6], the inhibition was 1.92%. For the same molecule, in test [7], the RAM network inhibition is 4.21%.
On to `Cc1cc(Nc2cc(F)ccc2C)n2ncnc2n1`, for which the values for the growth inhibition in test [1] and in test [2] were -2.42% and 9.4%, respectively. Besides, in test [3], the viability increase was -0.28%. For the same molecule, the viability is 102% in test [4] and 97.3% in test [5]. Further, in test [6], the inhibition was 3.77%. In addition, the RAM network inhibition in test [7] was 4.19%.
For the molecule `COc1ccccc1NC(=O)N1CCN(c2ccccn2)CC1`, the growth inhibition is -12.1% in test [1] and -7.1% in test [2]. In addition, the viability increase in test [3] was 0.85%. Also, the viability was 103% in test [4] and 104% in test [5]. Further, the inhibition in test [6] is 2.67%. For the same molecule, the RAM network inhibition in test [7] is 4.32%.
For the molecule `COC(=O)c1ccc(-c2nc(-c3cccs3)no2)cc1`, the growth inhibition is 11.1% in test [1] and 10.5% in test [2]. The viability increase in test [3] is -5.21%. For the same molecule, the viability in test [4] was 84.1%; in test [5] it was 76.7%. The inhibition in test [6] is 2.32%. Moreover, the RAM network inhibition in test [7] was 0.79%.
